Activity calls are given as the source filed them. The calls are words filed in the database; no cut-off is given here.
Legend:
[1] = target: Histone-lysine N-methyltransferase EZH2 (Homo sapiens, UniProt Q15910); format: cell-based, Sf9
[2] = target: Protein cereblon/Histone-lysine N-methyltransferase EZH2 (Homo sapiens) (UniProt Q15910+Q96SW2); test: PROTAC activity at CRBN E3 ligase/EZH2 in PRC2 complex in human WSUDLCL2 cells assessed as reduction in H3K27me3 level at 1 uM incubated for 48 hrs by Western blot analysis; format: cell-based
Outline: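 WSU-DLCL-2 cells treated 48 h (1 μM for the single-concentration screen), lysed; SDS-PAGE, nitrocellulose transfer, 5% milk block, primary antibody 4 °C overnight, chemiluminescence. Bands quantified by densitometry, normalized to GAPDH, expressed relative to DMSO-treated cells; mean ± SD of three independent experiments, t-test.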

Chain of Histone-lysine N-methyltransferase EZH2 (Q15910 whole entry): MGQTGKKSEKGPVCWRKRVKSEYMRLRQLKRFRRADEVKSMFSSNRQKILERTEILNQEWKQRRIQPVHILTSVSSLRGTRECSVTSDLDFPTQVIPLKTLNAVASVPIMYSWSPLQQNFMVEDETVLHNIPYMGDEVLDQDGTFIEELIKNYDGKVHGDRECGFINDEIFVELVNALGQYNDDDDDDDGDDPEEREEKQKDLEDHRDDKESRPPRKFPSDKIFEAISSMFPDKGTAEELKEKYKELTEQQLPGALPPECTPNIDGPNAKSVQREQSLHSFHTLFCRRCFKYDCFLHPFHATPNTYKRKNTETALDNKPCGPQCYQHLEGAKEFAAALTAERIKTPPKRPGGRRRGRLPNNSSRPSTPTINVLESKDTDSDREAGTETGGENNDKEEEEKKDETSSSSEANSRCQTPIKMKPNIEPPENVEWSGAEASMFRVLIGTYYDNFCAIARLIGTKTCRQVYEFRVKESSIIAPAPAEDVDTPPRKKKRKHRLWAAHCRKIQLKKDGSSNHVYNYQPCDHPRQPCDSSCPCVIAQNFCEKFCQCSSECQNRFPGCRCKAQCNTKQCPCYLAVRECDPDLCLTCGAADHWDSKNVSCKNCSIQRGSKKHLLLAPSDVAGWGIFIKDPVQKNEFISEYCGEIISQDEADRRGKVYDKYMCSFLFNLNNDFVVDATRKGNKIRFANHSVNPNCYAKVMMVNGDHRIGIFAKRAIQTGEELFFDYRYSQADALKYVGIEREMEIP
Chain of Protein cereblon/Histone-lysine N-methyltransferase EZH2 (Homo sapiens) (Q15910 whole entry, looked up): as the sequence (Q15910 whole entry) above
Chain of Protein cereblon/Histone-lysine N-methyltransferase EZH2 (Homo sapiens) (Q96SW2 whole entry, looked up): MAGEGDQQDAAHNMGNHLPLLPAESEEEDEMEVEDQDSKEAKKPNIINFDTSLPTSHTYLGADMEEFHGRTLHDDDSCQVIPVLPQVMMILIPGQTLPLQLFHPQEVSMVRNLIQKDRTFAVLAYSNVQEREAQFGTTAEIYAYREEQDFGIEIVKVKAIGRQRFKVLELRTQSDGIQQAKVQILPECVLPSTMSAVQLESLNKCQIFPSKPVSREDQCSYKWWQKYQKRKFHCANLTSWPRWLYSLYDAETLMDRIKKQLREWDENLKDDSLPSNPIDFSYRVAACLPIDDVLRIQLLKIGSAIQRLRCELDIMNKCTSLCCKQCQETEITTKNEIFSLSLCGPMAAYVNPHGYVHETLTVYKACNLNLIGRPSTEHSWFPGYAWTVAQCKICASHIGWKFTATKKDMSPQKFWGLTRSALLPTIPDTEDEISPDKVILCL

| IC50 [1] [nM] | Activity [2] | Compound |
| --- | --- | --- |
| 5.8 |  | CC[C@H](C)n1cc(C)c2c(C(=O)NCc3c(C)cc(C)[nH]c3=O)cc(-c3ccc(N4CCN(CCCCCOc5cccc6c5C(=O)N(C5CCC(=O)NC5=O)C6=O)CC4)nc3)cc21 (stereo not given in full) |
| 5.5 |  | CC[C@H](C)n1cc(C)c2c(C(=O)NCc3c(C)cc(C)[nH]c3=O)cc(-c3ccc(N4CCN(CCCCOc5cccc6c5C(=O)N(C5CCC(=O)NC5=O)C6=O)CC4)nc3)cc21 (stereo not given in full) |
| 3.4 | Active | CCN(c1cc(-c2ccc(CN3CCN(CCCCCCCCOc4cccc5c4C(=O)N(C4CCC(=O)NC4=O)C5=O)CC3)cc2)cc(C(=O)NCc2c(C)cc(C)[nH]c2=O)c1C)C1CCOCC1 (stereo not given) |
| 4 |  | CC[C@H](C)n1cc(C)c2c(C(=O)NCc3c(C)cc(C)[nH]c3=O)cc(-c3ccc(N4CCN(CCCCCCOc5cccc6c5C(=O)N(C5CCC(=O)NC5=O)C6=O)CC4)nc3)cc21 (stereo not given in full) |
| 7.3 | Active | CC[C@H](C)n1cc(C)c2c(C(=O)NCc3c(C)cc(C)[nH]c3=O)cc(-c3ccc(N4CCN(CCCCCCCCOc5cccc6c5C(=O)N(C5CCC(=O)NC5=O)C6=O)CC4)nc3)cc21 (stereo not given in full) |
| 30 | Active | CCN(c1cc(-c2ccc(CN3CCN(CCCCCCCCCCCOc4cccc5c4C(=O)N(C4CCC(=O)NC4=O)C5=O)CC3)cc2)cc(C(=O)NCc2c(C)cc(C)[nH]c2=O)c1C)C1CCOCC1 (stereo not given) |
| 144 | Active | CC[C@H](C)n1cc(C)c2c(C(=O)NCc3c(C)cc(C)[nH]c3=O)cc(-c3ccc(N4CCN(CCCCCCCCCCOc5cccc6c5C(=O)N(C5CCC(=O)NC5=O)C6=O)CC4)nc3)cc21 (stereo not given in full) |
| 53 |  | CCN(c1cc(-c2ccc(CN3CCN(CCCCCCCCCCCCOc4cccc5c4C(=O)N(C4CCC(=O)NC4=O)C5=O)CC3)cc2)cc(C(=O)NCc2c(C)cc(C)[nH]c2=O)c1C)C1CCOCC1 (stereo not given) |
| 165 | Active | CC[C@H](C)n1cc(C)c2c(C(=O)NCc3c(C)cc(C)[nH]c3=O)cc(-c3ccc(N4CCN(CCCCCCCCCCCOc5cccc6c5C(=O)N(C5CCC(=O)NC5=O)C6=O)CC4)nc3)cc21 (stereo not given in full) |
| 4.5 |  | CCN(c1cc(-c2ccc(CN3CCN(CCCCCOc4cccc5c4C(=O)N(C4CCC(=O)NC4=O)C5=O)CC3)cc2)cc(C(=O)NCc2c(C)cc(C)[nH]c2=O)c1C)C1CCOCC1 (stereo not given) |
| 6.3 |  | CC[C@H](C)n1cc(C)c2c(C(=O)NCc3c(C)cc(C)[nH]c3=O)cc(-c3ccc(N4CCN(CCCCCCCOc5cccc6c5C(=O)N(C5CCC(=O)NC5=O)C6=O)CC4)nc3)cc21 (stereo not given in full) |
| 17 | Active | CCN(c1cc(-c2ccc(CN3CCN(CCCCCCCCCCOc4cccc5c4C(=O)N(C4CCC(=O)NC4=O)C5=O)CC3)cc2)cc(C(=O)NCc2c(C)cc(C)[nH]c2=O)c1C)C1CCOCC1 (stereo not given) |
| 16 | Active | CC[C@H](C)n1cc(C)c2c(C(=O)NCc3c(C)cc(C)[nH]c3=O)cc(-c3ccc(N4CCN(CCCCCCCCCOc5cccc6c5C(=O)N(C5CCC(=O)NC5=O)C6=O)CC4)nc3)cc21 (stereo not given in full) |
| 15 | Active | CCN(c1cc(-c2ccc(CN3CCN(CCCCCCCCCOc4cccc5c4C(=O)N(C4CCC(=O)NC4=O)C5=O)CC3)cc2)cc(C(=O)NCc2c(C)cc(C)[nH]c2=O)c1C)C1CCOCC1 (stereo not given) |
| 3.9 |  | CCN(c1cc(-c2ccc(CN3CCN(CCCCCCOc4cccc5c4C(=O)N(C4CCC(=O)NC4=O)C5=O)CC3)cc2)cc(C(=O)NCc2c(C)cc(C)[nH]c2=O)c1C)C1CCOCC1 (stereo not given) |
| 3.7 | Active | CCN(c1cc(-c2ccc(CN3CCN(CCCCOc4cccc5c4C(=O)N(C4CCC(=O)NC4=O)C5=O)CC3)cc2)cc(C(=O)NCc2c(C)cc(C)[nH]c2=O)c1C)C1CCOCC1 (stereo not given) |

From ChEMBL document CHEMBL5038571, “Design and Synthesis of EZH2-Based PROTACs to Degrade the PRC2 Complex for Targeting the Noncatalytic Activity of EZH2” (J Med Chem, 2021)
